Results from different studies.
Each line is one published result; the experiments were not run side by side.
Target: Calcium/calmodulin-dependent protein kinase type II subunit beta (CAMK2B, Homo sapiens, UniProt Q13554)

| Compound | assay | setting | endpoint | value |
| --- | --- | --- | --- | --- |
| Cc1nn(C)cc1-c1nc2c(N3CCN(Cc4ccc(Cl)cc4)CC3)c(Cl)cnc2[nH]1 | binding, competition with immobilised ligand | 1 µM | remaining binding | 94% |
| Cn1cc(-c2cccc(N3CCc4c(sc5c4CC(C)(C)C5)C3=O)c2CO)cc(Nc2ccncn2)c1=O | enzyme activity, inhibitor | 1 µM | inhibition | 12% |
| Nc1ncc(-c2nc(N3CCOCC3)nc(N3CCOCC3)n2)c(C(F)F)n1 | binding, competition with immobilised ligand | 10 µM | remaining binding | 69% |
| C#Cc1n[nH]c2c(-c3cn([C@@H](C)c4ccccc4)c(=O)[nH]c3=O)cc(F)cc12 | enzyme activity, inhibitor | 0.1 µM | inhibition | 6.5% |
| CC(C)(C)c1cc(C=C(C#N)C#N)cc(Br)c1O | enzyme activity, inhibitor | 0.5 µM | remaining activity | 99.3% |
| Cn1cc(-c2cc(F)cc(N3CCn4c(cc5c4CCCC5)C3=O)c2CO)cc(Nc2ccc(N3CCN(C4COC4)CC3)cn2)c1=O | enzyme activity, inhibitor | 0.1 µM | inhibition | 7% |
| N#CC1(c2ccccn2)CCN(Cc2cc(C(=O)O)c(=O)n3ccccc23)CC1 | cell-free assay, competition with immobilised ligand | 1 µM | remaining binding | 100% |
| O=c1[nH]c2ccccc2n1C1CCN(Cc2ccc(-c3[nH]c4cc5ncnc5cc4nc3-c3ccccc3)cc2)CC1 | enzyme activity | 0.5 µM | remaining activity | 104% |
| COc1ncccc1-c1cnn2ccc(N3CCN(C(=O)OC(C)C)CC3)nc12 | binding, competition with immobilised ligand | 1 µM | remaining binding | 81% |
| C#Cc1n[nH]c2c(-c3cn(C(C)c4ccccn4)c(=O)[nH]c3=O)cc(F)cc12 (centres unmarked) | enzyme activity, inhibitor | 1 µM | inhibition | 4.3% |
| Cn1cncc1[C@@](O)(COc1ccc(C#N)cc1-c1ccc(OC(F)(F)F)cc1)c1ccc(C#N)cc1 | cell-free assay, competition with immobilised ligand | 1 µM | remaining binding | 90% |
